Among the data in ChEMBL document CHEMBL3045743, “Synthesis and herbicidal activity of isoindoline-1,3-dione substituted benzoxazinone derivatives containing a carboxylic ester group” (J Agric Food Chem, 2009) are inhibition of growth values, retold here.

Common to all, as to assay type: functional
The subject of assay [1] is Chenopodium album. Nature of the assay: Post-emergence herbicidal activity against Chenopodium album assessed as growth inhibition at 75 g.a.i./ha applied at two-leaf stage measured after 15 days. The following applies: 360 h, read-out: GI. In short, it runs like this: (§1)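 Pot-grown weeds sown 5 mm deep in greenhouse clay soil (pH 6.5, 1.7% organic matter, CEC 12.9 cmol/kg) at 22-25 °C. Stock diluted with water and sprayed post-emergence: dicots at 2-leaf stage, monocots at 1-leaf stage. Untreated and DMF solvent controls were included. % growth inhibition was scored visually versus untreated controls after 15 days. Triplicates averaged.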

In assay [2] the test system is Setaria viridis. Nature of the assay: Post-emergence herbicidal activity against Setaria viridis (green foxtail) assessed as growth inhibition at 75 g.a.i./ha applied at one-leaf stage measured after 15 days. The following applies: 360 h, read-out: GI. The method in brief: as §1
Assay [3] relates to Abutilon theophrasti. As to the kind of experiment: Pre-emergence herbicidal activity against Abutilon theophrasti (velvetleaf) assessed as growth inhibition at 75 g.a.i./ha applied 24 hr after seeds were sown measured after 15 days. Conditions: read-out: GI. The method in brief:
(§2)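 Weeds sown 5 mm deep in pots of greenhouse clay soil (pH 6.5, 37.5% clay, CEC 12.9 cmol/kg) and grown at 22-25 °C. Water-diluted formulation was applied pre-emergence 24 h after sowing. Untreated and DMF solvent controls were included. Growth inhibition was visually rated in % against untreated controls after 15 days, as the mean of triplicates.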

Assay [4] relates to Amaranthus. Nature of the assay: Post-emergence herbicidal activity against Amaranthus ascendens assessed as growth inhibition at 75 g.a.i./ha applied at two-leaf stage measured after 15 days. The following applies: 360 h, read-out: GI. In short, it runs like this:
as §1

Assay [5] concerns Digitaria sanguinalis. Nature of the assay: Pre-emergence herbicidal activity against Digitaria sanguinalis (hairy crabgrass) assessed as growth inhibition at 75 g.a.i./ha applied 24 hr after seeds were sown measured after 15 days. Conditions: read-out: GI. In short, it runs like this: as §2
Assay [6] deals with Abutilon theophrasti. Nature of the assay: Post-emergence herbicidal activity against Abutilon theophrasti (velvetleaf) assessed as growth inhibition at 75 g.a.i./ha applied at two-leaf stage measured after 15 days. The following applies: 360 h, read-out: GI. In short, it runs like this: as §1
The subject of assay [7] is Amaranthus. As to the kind of experiment: Pre-emergence herbicidal activity against Amaranthus ascendens assessed as growth inhibition at 75 g.a.i./ha applied 24 hr after seeds were sown measured after 15 days. Conditions: read-out: GI. In short, it runs like this: as §2
The test system of assay [8] is Setaria viridis. As to the kind of experiment: Pre-emergence herbicidal activity against Setaria viridis (green foxtail) assessed as growth inhibition at 75 g.a.i./ha applied 24 hr after seeds were sown measured after 15 days. The following applies: read-out: GI. The method in brief:
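Preliminary pre-emergence screen at a single rate of 75 g a.i./ha. Stock diluted with water and sprayed on greenhouse pots 24 h after seeds were sown 5 mm deep in clay soil (pH 6.5, 1.7% organic matter); grown at 22-25 °C. Untreated and DMF solvent controls included; triplicate. Visual % growth inhibition vs untreated after 15 days, averaged and banded (>80% top band).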

The test system of assay [9] is Echinochloa crus-galli. Nature of the assay: Pre-emergence herbicidal activity against Echinochloa crus-galli (barnyard grass) assessed as growth inhibition at 75 g.a.i./ha applied 24 hr after seeds were sown measured after 15 days. The following applies: read-out: GI. The method in brief:
as §2

Assay [10] deals with Chenopodium album. Nature of the assay: Pre-emergence herbicidal activity against Chenopodium album assessed as growth inhibition at 75 g.a.i./ha applied 24 hr after seeds were sown measured after 15 days. The following applies: read-out: GI. The method in brief:
as §2

For assay [11], the system named is Digitaria sanguinalis. As to the kind of experiment: Post-emergence herbicidal activity against Digitaria sanguinalis (hairy crabgrass) assessed as growth inhibition at 75 g.a.i./ha applied at one-leaf stage measured after 15 days. The following applies: 360 h, read-out: GI. In short, it runs like this: as §1
Assay [12] concerns Echinochloa crus-galli. Nature of the assay: Post-emergence herbicidal activity against Echinochloa crus-galli (barnyard grass) assessed as growth inhibition at 75 g.a.i./ha applied at one-leaf stage measured after 15 days. The following applies: 360 h, read-out: GI. The method in brief:
as §1

Turning to `COC(=O)C(C)N1C(=O)COc2cc(F)c(N3C(=O)c4ccccc4C3=O)cc21` (centres undefined), the inhibition of growth at 75 g/ha in assay [1] is greater than 80%; in assay [2] it was 50%; in assay [3] it was less than 50%; in assay [4], greater than 80%; in [5], less than 50%; in assay [6], greater than 80%. Also, the inhibition of growth at 75 g/ha in [7] was less than 50%; in [8], less than 50%; in assay [9], less than 50%; in [10] it was less than 50%; in assay [11], 50%; in assay [12], 50%.
Consider `COC(=O)CN1C(=O)C(C)Oc2cc(F)c(N3C(=O)C4=C(CCCC4)C3=O)cc21` (centres undefined), for which the inhibition of growth at 75 g/ha in [1] is greater than 80%; in assay [2] it was 50%; in assay [3], greater than 80%; in [4], greater than 80%; in assay [5], less than 50%; in [6], greater than 80%. The inhibition of growth at 75 g/ha in assay [7] is greater than 80%; in [8], less than 50%; in assay [9], less than 50%; in assay [10], greater than 80%; in [11], 50%; in assay [12], less than 50%.
With `CCOC(=O)CN1C(=O)COc2cc(N3C(=O)c4cc(Cl)c(Cl)cc4C3=O)c(F)cc21`, the inhibition of growth at 75 g/ha in [1], in [2], in assay [3], in assay [4], in assay [5] and in assay [6] was less than 50% each time. The inhibition of growth at 75 g/ha in assay [7], in [8], in assay [9], in assay [10], in assay [11] and in [12] was less than 50% in each case.
For `COC(=O)C(C)N1C(=O)COc2cc(F)c(N3C(=O)C4=C(CCCC4)C3=O)cc21` (centres undefined), the inhibition of growth at 75 g/ha in assay [1] was greater than 80%; in assay [2], greater than 80%; in assay [3] it was greater than 80%; in assay [4], greater than 80%; in assay [5] it was less than 50%; in [6] it was greater than 80%. In addition, the inhibition of growth at 75 g/ha in assay [7] is 50%; in assay [8] it was less than 50%; in [9] it was less than 50%; in assay [10] it was 50%; in [11] it was greater than 80%; in [12], greater than 80%.
Take `CCOC(=O)CN1C(=O)COc2cc(F)c(N3C(=O)c4ccc([N+](=O)[O-])cc4C3=O)cc21`: the inhibition of growth at 75 g/ha is 50% in [1]; less than 50% in assay [2]; less than 50% in assay [3]; 50% in assay [4]; less than 50% in assay [5]; 50% in assay [6]. The inhibition of growth at 75 g/ha in assay [7], in assay [8], in [9], in assay [10], in [11] and in [12] was less than 50% throughout.
Regarding `COC(=O)CN1C(=O)COc2cc(F)c(N3C(=O)C4=C(CCCC4)C3=O)cc21`, the inhibition of growth at 75 g/ha in assay [1] is greater than 80%; in assay [2] it was 50%; in assay [3] it was 50%; in [4], greater than 80%; in assay [5] it was less than 50%; in assay [6] it was greater than 80%. Moreover, the inhibition of growth at 75 g/ha in [7] was 50%; in [8], less than 50%; in assay [9], less than 50%; in assay [10] it was 50%; in [11], 50%; in assay [12], 50%.
Take `CCOC(=O)CN1C(=O)COc2cc(F)c(N3C(=O)C4=C(CCCC4)C3=O)cc21`: the inhibition of growth at 75 g/ha in assay [1] was greater than 80%; in [2] it was less than 50%; in assay [3] it was greater than 80%; in [4] it was greater than 80%; in [5] it was less than 50%; in assay [6], greater than 80%. Besides, the inhibition of growth at 75 g/ha is greater than 80% in assay [7]; less than 50% in assay [8]; less than 50% in assay [9]; greater than 80% in [10]; less than 50% in assay [11]; less than 50% in [12].
Regarding `C#CCN1C(=O)COc2cc(F)c(N3C(=O)c4ccc(F)cc4C3=O)cc21`, the inhibition of growth at 75 g/ha in assay [1], in assay [2], in assay [3], in assay [4], in [5] and in assay [6] was greater than 80% throughout. The inhibition of growth at 75 g/ha in assay [7], in assay [8], in assay [9], in [10], in assay [11] and in [12] was greater than 80% throughout.
Take `CCOC(=O)C(C)N1C(=O)COc2cc(F)c(N3C(=O)C4=C(CCCC4)C3=O)cc21` (centres undefined): the inhibition of growth at 75 g/ha in [1] was greater than 80%; in assay [2] it was greater than 80%; in assay [3], greater than 80%; in assay [4] it was greater than 80%; in assay [5] it was 50%; in assay [6] it was greater than 80%. The inhibition of growth at 75 g/ha in [7] was greater than 80%; in assay [8], 50%; in assay [9], less than 50%; in [10], greater than 80%; in [11] it was greater than 80%; in assay [12], greater than 80%.
Consider `CCOC(=O)CN1C(=O)COc2cc(N3C(=O)c4ccccc4C3=O)c(F)cc21`, for which the inhibition of growth at 75 g/ha in assay [1], in assay [2], in [3], in assay [4], in assay [5] and in assay [6] was less than 50% throughout. Also, the inhibition of growth at 75 g/ha in [7], in [8], in assay [9], in assay [10], in [11] and in assay [12] was less than 50% in each case.
With `CCOC(=O)CN1C(=O)COc2cc(F)c(N3C(=O)c4ccc(C)cc4C3=O)cc21`, the inhibition of growth at 75 g/ha is 50% in assay [1]; less than 50% in [2]; less than 50% in assay [3]; 50% in assay [4]; less than 50% in [5]; 50% in assay [6]. Besides, the inhibition of growth at 75 g/ha in [7], in assay [8], in assay [9], in assay [10], in [11] and in assay [12] was less than 50% in each case.
`CCOC(=O)CN1C(=O)COc2cc(N3C(=O)c4ccc(C)cc4C3=O)c(F)cc21`: the inhibition of growth at 75 g/ha in assay [1], in assay [2], in [3], in assay [4], in assay [5] and in [6] was less than 50% each time. In addition, the inhibition of growth at 75 g/ha in assay [7], in assay [8], in assay [9], in [10], in assay [11] and in assay [12] was less than 50% throughout.
